What was measured:
[1] = Biodistribution in brain of BALB/c nu/nu mouse xenografted with human MDA-MB-231 cells at 7.4 kBq, iv using [125I] labeled compound measured after 180 mins by gamma counter method; assay type: ADME, organism-based; settings: in vivo, 3 h
Outline: (§1)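 Radioactivity in each excised tissue is expressed as percent injected dose per gram (% ID/g). Each value is the mean (SD) of three tumor-bearing mice per time point (n = 3).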

[2] = Biodistribution in lung of BALB/c nu/nu mouse xenografted with human MDA-MB-231 cells at 7.4 kBq, iv using [125I] labeled compound measured after 30 mins by gamma counter method; assay type: ADME, organism-based; settings: in vivo, 0.5 h; outline: as §1
[3] = Biodistribution in muscle of BALB/c nu/nu mouse xenografted with human MDA-MB-231 cells at 7.4 kBq, iv using [125I] labeled compound measured after 60 mins by gamma counter method; assay type: ADME, organism-based, Muscle tissue; settings: in vivo, 1 h; outline: as §1
[4] = Biodistribution in intestine of BALB/c nu/nu mouse xenografted with human MDA-MB-231 cells at 7.4 kBq, iv using [125I] labeled compound measured after 30 mins by gamma counter method; assay type: ADME, organism-based; settings: in vivo, 0.5 h; outline: as §1
[5] = Biodistribution in blood of BALB/c nu/nu mouse xenografted with human MDA-MB-231 cells at 7.4 kBq, iv using [125I] labeled compound measured after 30 mins by gamma counter method; assay type: ADME, organism-based; settings: in vivo, 0.5 h; outline: as §1
[6] = Biodistribution in spleen of BALB/c nu/nu mouse xenografted with human MDA-MB-231 cells at 7.4 kBq, iv using [125I] labeled compound measured after 60 mins by gamma counter method; assay type: ADME, organism-based; settings: in vivo, 1 h; outline: as §1
[7] = Biodistribution in stomach of BALB/c nu/nu mouse xenografted with human MDA-MB-231 cells at 7.4 kBq, iv using [125I] labeled compound measured after 60 mins by gamma counter method; assay type: ADME, organism-based; settings: in vivo, 1 h; outline: as §1
[8] = Biodistribution in liver of BALB/c nu/nu mouse xenografted with human MDA-MB-231 cells at 7.4 kBq, iv using [125I] labeled compound measured after 60 mins by gamma counter method; assay type: ADME, organism-based; settings: in vivo, 1 h; outline: as §1
[9] = Biodistribution in brain of BALB/c nu/nu mouse xenografted with human MDA-MB-231 cells at 7.4 kBq, iv using [125I] labeled compound measured after 60 mins by gamma counter method; assay type: ADME, organism-based; settings: in vivo, 1 h; outline: as §1
[10] = Biodistribution in pancreas of BALB/c nu/nu mouse xenografted with human MDA-MB-231 cells at 7.4 kBq, iv using [125I] labeled compound measured after 180 mins by gamma counter method; assay type: ADME, organism-based; settings: in vivo, 3 h; outline: as §1
[11] = Biodistribution in lung of BALB/c nu/nu mouse xenografted with human MDA-MB-231 cells at 7.4 kBq, iv using [125I] labeled compound measured after 60 mins by gamma counter method; assay type: ADME, organism-based; settings: in vivo, 1 h; outline: as §1
[12] = Biodistribution in muscle of BALB/c nu/nu mouse xenografted with human MDA-MB-231 cells at 7.4 kBq, iv using [125I] labeled compound measured after 30 mins by gamma counter method; assay type: ADME, organism-based, Muscle tissue; settings: in vivo, 0.5 h; outline: as §1
[13] = Biodistribution in kidney of BALB/c nu/nu mouse xenografted with human MDA-MB-231 cells at 7.4 kBq, iv using [125I] labeled compound measured after 180 mins by gamma counter method; assay type: ADME, organism-based; settings: in vivo, 3 h; outline: as §1
[14] = Biodistribution in liver of BALB/c nu/nu mouse xenografted with human MDA-MB-231 cells at 7.4 kBq, iv using [125I] labeled compound measured after 180 mins by gamma counter method; assay type: ADME, organism-based; settings: in vivo, 3 h; outline: as §1
[15] = Biodistribution in pancreas of BALB/c nu/nu mouse xenografted with human MDA-MB-231 cells at 7.4 kBq, iv using [125I] labeled compound measured after 30 mins by gamma counter method; assay type: ADME, organism-based; settings: in vivo, 0.5 h; outline: as §1
[16] = Biodistribution in tumor of BALB/c nu/nu mouse xenografted with human MDA-MB-231 cells at 7.4 kBq, iv using [125I] labeled compound measured after 30 mins by gamma counter method; assay type: ADME, organism-based, Neoplasm; settings: in vivo, 0.5 h; outline: as §1
[17] = Biodistribution in blood of BALB/c nu/nu mouse xenografted with human MDA-MB-231 cells at 7.4 kBq, iv using [125I] labeled compound measured after 60 mins by gamma counter method; assay type: ADME, organism-based; settings: in vivo, 1 h; outline: as §1
[18] = Biodistribution in kidney of BALB/c nu/nu mouse xenografted with human MDA-MB-231 cells at 7.4 kBq, iv using [125I] labeled compound measured after 30 mins by gamma counter method; assay type: ADME, organism-based; settings: in vivo, 0.5 h; outline: as §1
[19] = Biodistribution in spleen of BALB/c nu/nu mouse xenografted with human MDA-MB-231 cells at 7.4 kBq, iv using [125I] labeled compound measured after 30 mins by gamma counter method; assay type: ADME, organism-based; settings: in vivo, 0.5 h; outline: as §1
[20] = Biodistribution in heart of BALB/c nu/nu mouse xenografted with human MDA-MB-231 cells at 7.4 kBq, iv using [125I] labeled compound measured after 30 mins by gamma counter method; assay type: ADME, organism-based; settings: in vivo, 0.5 h; outline: as §1
[21] = Biodistribution in heart of BALB/c nu/nu mouse xenografted with human MDA-MB-231 cells at 7.4 kBq, iv using [125I] labeled compound measured after 180 mins by gamma counter method; assay type: ADME, organism-based; settings: in vivo, 3 h; outline: as §1
[22] = Biodistribution in liver of BALB/c nu/nu mouse xenografted with human MDA-MB-231 cells at 7.4 kBq, iv using [125I] labeled compound measured after 30 mins by gamma counter method; assay type: ADME, organism-based; settings: in vivo, 0.5 h; outline: as §1
[23] = Biodistribution in stomach of BALB/c nu/nu mouse xenografted with human MDA-MB-231 cells at 7.4 kBq, iv using [125I] labeled compound measured after 180 mins by gamma counter method; assay type: ADME, organism-based; settings: in vivo, 3 h; outline: as §1
[24] = Biodistribution in tumor of BALB/c nu/nu mouse xenografted with human MDA-MB-231 cells at 7.4 kBq, iv using [125I] labeled compound measured after 180 mins by gamma counter method; assay type: ADME, organism-based, Neoplasm; settings: in vivo, 3 h; outline: as §1
[25] = Biodistribution in spleen of BALB/c nu/nu mouse xenografted with human MDA-MB-231 cells at 7.4 kBq, iv using [125I] labeled compound measured after 180 mins by gamma counter method; assay type: ADME, organism-based; settings: in vivo, 3 h; outline: as §1
[26] = Biodistribution in intestine of BALB/c nu/nu mouse xenografted with human MDA-MB-231 cells at 7.4 kBq, iv using [125I] labeled compound measured after 60 mins by gamma counter method; assay type: ADME, organism-based; settings: in vivo, 1 h; outline: as §1
[27] = Biodistribution in kidney of BALB/c nu/nu mouse xenografted with human MDA-MB-231 cells at 7.4 kBq, iv using [125I] labeled compound measured after 60 mins by gamma counter method; assay type: ADME, organism-based; settings: in vivo, 1 h; outline: as §1
[28] = Biodistribution in stomach of BALB/c nu/nu mouse xenografted with human MDA-MB-231 cells at 7.4 kBq, iv using [125I] labeled compound measured after 30 mins by gamma counter method; assay type: ADME, organism-based; settings: in vivo, 0.5 h; outline: as §1
[29] = Biodistribution in intestine of BALB/c nu/nu mouse xenografted with human MDA-MB-231 cells at 7.4 kBq, iv using [125I] labeled compound measured after 180 mins by gamma counter method; assay type: ADME, organism-based; settings: in vivo, 3 h; outline: as §1
[30] = Biodistribution in brain of BALB/c nu/nu mouse xenografted with human MDA-MB-231 cells at 7.4 kBq, iv using [125I] labeled compound measured after 30 mins by gamma counter method; assay type: ADME, organism-based; settings: in vivo, 0.5 h; outline: as §1
[31] = Biodistribution in tumor of BALB/c nu/nu mouse xenografted with human MDA-MB-231 cells at 7.4 kBq, iv using [125I] labeled compound measured after 60 mins by gamma counter method; assay type: ADME, organism-based, Neoplasm; settings: in vivo, 1 h; outline: as §1
[32] = Biodistribution in muscle of BALB/c nu/nu mouse xenografted with human MDA-MB-231 cells at 7.4 kBq, iv using [125I] labeled compound measured after 180 mins by gamma counter method; assay type: ADME, organism-based, Muscle tissue; settings: in vivo, 3 h; outline: as §1
[33] = Biodistribution in heart of BALB/c nu/nu mouse xenografted with human MDA-MB-231 cells at 7.4 kBq, iv using [125I] labeled compound measured after 60 mins by gamma counter method; assay type: ADME, organism-based; settings: in vivo, 1 h; outline: as §1
[34] = Biodistribution in pancreas of BALB/c nu/nu mouse xenografted with human MDA-MB-231 cells at 7.4 kBq, iv using [125I] labeled compound measured after 60 mins by gamma counter method; assay type: ADME, organism-based; settings: in vivo, 1 h; outline: as §1
[35] = Biodistribution in blood of BALB/c nu/nu mouse xenografted with human MDA-MB-231 cells at 7.4 kBq, iv using [125I] labeled compound measured after 180 mins by gamma counter method; assay type: ADME, organism-based; settings: in vivo, 3 h; outline: as §1
[36] = Biodistribution in lung of BALB/c nu/nu mouse xenografted with human MDA-MB-231 cells at 7.4 kBq, iv using [125I] labeled compound measured after 180 mins by gamma counter method; assay type: ADME, organism-based; settings: in vivo, 3 h; outline: as §1

Q: Which Drug uptake [1] does the source give for `CCCN1CCC(C(=O)N(C)Cc2cc(Cl)cc(-c3cc(-c4cc(C(F)(F)F)ccc4[125I])c(C#N)c(=O)[nH]3)c2O)CC1` here?
A: Its Drug uptake is 0.05 % ID/g.

Q: And the Drug uptake [2]?
A: The Drug uptake was 2.25 % ID/g.

Q: What about the Drug uptake [3] of the same compound?
A: Its Drug uptake is 0.29 % ID/g.

Q: And the Drug uptake [4]?
A: Its Drug uptake is 10.1 % ID/g.

Q: And the Drug uptake [5]?
A: The Drug uptake was 1.36 % ID/g.

Q: And the Drug uptake [6]?
A: Its Drug uptake is 1.1 % ID/g.

Q: And the Drug uptake [7]?
A: The Drug uptake was 5.33 % ID/g.

Q: And the Drug uptake [8]?
A: Its Drug uptake is 10.01 % ID/g.

Q: And the Drug uptake [9]?
A: The Drug uptake was 0.06 % ID/g.

Q: And the Drug uptake [10]?
A: Its Drug uptake is 0.61 % ID/g.

Q: And the Drug uptake [11]?
A: The Drug uptake was 1.43 % ID/g.

Q: And the Drug uptake [12]?
A: Its Drug uptake is 0.42 % ID/g.

Q: What about the Drug uptake [13] of the same compound?
A: The Drug uptake was 1.22 % ID/g.

Q: What about the Drug uptake [14] of the same compound?
A: Its Drug uptake is 5.68 % ID/g.

Q: And the Drug uptake [15]?
A: Its Drug uptake is 2.22 % ID/g.

Q: What about the Drug uptake [16] of the same compound?
A: The Drug uptake was 0.51 % ID/g.

Q: What about the Drug uptake [17] of the same compound?
A: Its Drug uptake is 0.72 % ID/g.

Q: What about the Drug uptake [18] of the same compound?
A: Its Drug uptake is 3.02 % ID/g.

Q: And the Drug uptake [19]?
A: Its Drug uptake is 2.27 % ID/g.

Q: What about the Drug uptake [20] of the same compound?
A: The Drug uptake was 0.84 % ID/g.

Q: What about the Drug uptake [21] of the same compound?
A: The Drug uptake was 0.51 % ID/g.

Q: And the Drug uptake [22]?
A: Its Drug uptake is 16.3 % ID/g.

Q: And the Drug uptake [23]?
A: The Drug uptake was 6.21 % ID/g.

Q: And the Drug uptake [24]?
A: The Drug uptake was 0.65 % ID/g.

Q: And the Drug uptake [25]?
A: Its Drug uptake is 0.71 % ID/g.

Q: What about the Drug uptake [26] of the same compound?
A: Its Drug uptake is 25.3 % ID/g.

Q: And the Drug uptake [27]?
A: Its Drug uptake is 1.5 % ID/g.

Q: What about the Drug uptake [28] of the same compound?
A: The Drug uptake was 3.54 % ID/g.

Q: And the Drug uptake [29]?
A: Its Drug uptake is 21.5 % ID/g.

Q: What about the Drug uptake [30] of the same compound?
A: The Drug uptake was 0.07 % ID/g.

Q: What about the Drug uptake [31] of the same compound?
A: The Drug uptake was 0.63 % ID/g.

Q: And the Drug uptake [32]?
A: The Drug uptake was 0.33 % ID/g.

Q: What about the Drug uptake [33] of the same compound?
A: The Drug uptake was 0.53 % ID/g.

Q: And the Drug uptake [34]?
A: Its Drug uptake is 0.55 % ID/g.

Q: What about the Drug uptake [35] of the same compound?
A: Its Drug uptake is 0.99 % ID/g.

Q: What about the Drug uptake [36] of the same compound?
A: The Drug uptake was 1.35 % ID/g.
